# Source: PubChem BioAssay (several laboratories)
# NS3 helicase inh: HCV NS3 helicase inhibition | AID 1800 | NS3 helicase DNA unwinding, Cy5 molecular beacon fluorescence | hit rate 0.56% among 290,000 | inhibition, % at 10.9 µM;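 active = inhibition above the mean of all tested compounds plus 3 SD, set per campaign, cut at about 35% in these data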;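 also: 0% = DMSO wells and 100% = thioflavine S control wells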
#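 Assay system – hepatitis C virus NS3 helicase domain fragment enzyme · Buffer or medium – MOPS pH 6.5, MgCl2, DTT, Tween20, BSA · Reagent – Cy5/quencher beacon DNA duplex and ATP to start · Compound – single 10.9 µM dose · Timing – 1 h at 25 °C · Technique – Cy5 beacon fluorescence read at start and 1 h · Measure – % inhibition of unwinding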
# FGF22 binding: FGF22 (human) thermal shift binding | AID 651658 | Q9HCT0 | hit rate 1.5% among 340,000 | activity (Tm shift, normalised), % at 9.99 µM | recombinant FGF22 thermal shift, SYPRO orange fluorescence; percent of sucrose octasulfate shift, DMSO zero;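 active = mean Tm shift, scaled 0 neutral to 100 positive control, at about 1.3% or above, every replicate too, limit read from the data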
# Target sequence (Q9HCT0 whole entry, looked up): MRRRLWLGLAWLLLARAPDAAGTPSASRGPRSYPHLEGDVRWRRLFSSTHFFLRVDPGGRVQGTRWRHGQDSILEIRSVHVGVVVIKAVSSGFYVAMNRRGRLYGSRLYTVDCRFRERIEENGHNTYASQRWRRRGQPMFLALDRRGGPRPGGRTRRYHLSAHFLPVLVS
# DNA FID counter: fluorescent intercalator displacement, NS3 helicase counter-screen; DNA fluorescent intercalator displacement, fluorescence; inhibition, % at 7.9 µM; hit rate 0.17% among 290,000; in the data active = inhibition above about 37%;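 also: 0% = vehicle and 100% = reference compound; higher means more ethidium bromide displaced from hairpin DNA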
# ZTA DNA inh: blocks Epstein-Barr virus ZTA, an EBNA-1 counter-screen. inhibition, % at 11 µM. ZTA-DNA binding, fluorescence polarization. hit rate 0.15% among 320,000; in the data active = inhibition above about 33%
# Target sequence (P03206 whole entry, looked up): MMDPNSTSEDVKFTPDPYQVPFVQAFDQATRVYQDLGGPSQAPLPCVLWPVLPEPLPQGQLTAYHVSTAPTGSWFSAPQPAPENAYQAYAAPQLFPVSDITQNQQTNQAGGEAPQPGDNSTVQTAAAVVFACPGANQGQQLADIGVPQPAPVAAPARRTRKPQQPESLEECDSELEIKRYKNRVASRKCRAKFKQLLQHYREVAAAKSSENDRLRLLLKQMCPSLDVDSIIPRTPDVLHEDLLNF
# EBNA-1 inhibitor: blocks EBNA-1 binding to DNA. hit rate 0.34% among 300,000. EBNA-1 DNA binding, fluorescence polarization. inhibition, % at 14.8 µM. AID 1950; in the data active = inhibition above about 28%
# NR3A LBD binder: NR3A (human) ligand-binding domain modulation. hit rate 2.5% among 340,000. NR3A LBD differential scanning fluorimetry, Tm shift; 0% = protein alone, 100% = glycine-bound protein. Tm shift relative to glycine control, % at 25 µM;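 active = melting temperature shift of at least 10% of the positive control shift, at one fixed dose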
# The depositor's hits bear a star; nt = not tested or not shown. Most compounds without a hit are left out; they make up all but 3.6% or so of the library.
SMILES,NS3 helicase inh,FGF22 binding,DNA FID counter,ZTA DNA inh,EBNA-1 inhibitor,NR3A LBD binder
CCOC(=O)C1=C(CC)Nc2ccccc2N=C1NC(=O)Nc1ccc(Cl)c(Cl)c1,6,nt,6,13,7,28*
O=C(CSc1ccc(Cl)cc1)Nc1ccc(N2CCN(c3ccccc3)CC2)c(F)c1,22,nt,2,0,-7,19*
COc1ccc(/C=N/NC(=O)C(=O)NCc2cccnc2)cc1,-2,44*,-8,-7,0,0
Cn1cnc(S(=O)(=O)N2CC[C@@H]3[C@H]2c2cc(C#Cc4ccccc4)ccc2N[C@@H]3CO)c1,nt,0,nt,nt,nt,nt
Cc1cccc(OCC(=O)Nc2cccc(C(=O)NCC(C)C)c2)c1,-8,nt,-20,9,4,2
COc1ccc(/C=C/CN2CCN(Cc3cccc(OC)c3)C(CCO)C2)cc1 (stereo unspecified),-10,0,27,-10,-10,-2
CC(C)(C)c1ccc(OCC(=O)N2CCN(C=O)CC2)cc1,-1,nt,-8,13,0,18*
Cc1ccc(-c2cnc3c(c2)C(=O)N([C@@H](C)CO)C[C@@H](C)[C@@H](CN(C)C(=O)c2cccnc2)O3)cc1,nt,0,nt,nt,nt,nt
COc1ccc(CNC[C@@H](CCCCN(C)Cc2ccc(OC)cc2)N2C[C@H](c3ccccc3)N(CCc3ccc(Cl)c(Cl)c3)C(=O)C2=O)cc1,-57,nt,37*,0,-12,-25
COc1cc2nc3n(c(=O)c2cc1OC)-c1cc2ccccc2cc1C(=O)NC3CC(C)C (stereo unspecified),nt,43*,nt,nt,nt,nt
O=C(C[C@@H]1CC[C@H]2[C@@H](COC[C@H](O)CN2Cc2ccccc2F)O1)NC1CCC1,nt,0,nt,nt,nt,nt
C[C@@H]1CCCCO[C@@H](CN(C)Cc2ccc(Cl)c(Cl)c2)[C@H](C)CN([C@H](C)CO)C(=O)c2cc(NS(=O)(=O)c3ccccc3)ccc2O1,nt,0,nt,nt,nt,nt
CCCC1=NN2C(=N)/C(=C\c3cc(C)n(-c4cccc(C)c4)c3C)C(=O)N=C2S1,1,0,-6,12,5,-16
COC(=O)c1sccc1NC(=O)c1cccnc1,0,nt,-1,-8,-9,669*
N#Cc1c(N)n(CCCN2CCOCC2)c2nc3ccccc3nc12,2,nt,6,-23,3,-7
CC(C)NC(=O)Nc1ccc2c(c1)CC(=O)N([C@@H](C)CO)C[C@@H](C)[C@@H](CN(C)S(=O)(=O)c1cn(C)cn1)O2,nt,0,nt,nt,nt,nt
CCC(=O)N1CCC2(CC1)CN(C(=O)c1cnccn1)[C@@H](CO)c1c2c2ccc(OC)cc2n1C,nt,0,nt,nt,nt,nt
CO[C@H]1CN(C)C(=O)c2ccc(NC(=O)C3CCCC3)cc2OC[C@H](C)N(CCC(F)(F)F)C[C@@H]1C,nt,0,nt,nt,nt,nt
O=C(Nc1ccc(C(F)(F)F)cc1)c1csc(-c2ccncc2)n1,-7,43*,-12,4,-11,-17
C[C@H]1CN([C@@H](C)CO)C(=O)c2cc(NC(=O)Nc3ccc(F)cc3)ccc2O[C@@H]1CN(C)C(=O)Nc1ccccc1,nt,0,nt,nt,nt,nt
Cc1ccc(-c2cnc3c(c2)C(=O)N([C@@H](C)CO)C[C@H](C)[C@H](CN(C)Cc2ccccc2C(=O)O)O3)cc1,nt,0,nt,nt,nt,nt
O=C(CCCN1C(=O)/C(=C\c2cccs2)SC1=S)Nc1ccc(O)cc1C(=O)O,-5,0,5,9,9,4
Cc1ccc(-c2ccc3c(c2)O[C@H](CN(C)C(=O)Nc2ccc(F)cc2)[C@H](C)CN([C@@H](C)CO)S3(=O)=O)cc1,nt,0,nt,nt,nt,nt
O=C(OCC(=O)c1c[nH]c2ccccc12)c1cc2ccccc2cc1O,18,nt,-1,19,17,32*
CCc1ccc2oc(C(=O)NCCc3ccc(S(N)(=O)=O)cc3)cc(=O)c2c1,7,0,-20,-2,-8,15*
CCCNC(=O)C[C@H]1CC[C@@H]2[C@@H](COc3ccc(NC(=O)c4cccc(OC)c4)cc3C(=O)N2C)O1,nt,0,nt,nt,nt,nt
Cc1[nH]n(-c2ccccc2)c(=O)c1N=Nc1ccccc1O,-5,0,9,nt,nt,10*
COc1cc2nc(N3CCNCC3)nc(N)c2cc1OC,16,nt,49*,16,14,5
Cc1cc(C)nc(NS(=O)(=O)c2ccc(NC(=O)Nc3ccccc3F)cc2)n1,4,0,-14,-30,0,11*
Cc1cc(N/N=C/c2ccccc2O)nc(-c2ccccc2O)n1,-15,nt,18,16,2,25*
